Data: ChEMBL document CHEMBL4011638, “Semisynthetic Flavone-Derived Antimicrobials with Therapeutic Potential against Methicillin-Resistant Staphylococcus aureus (MRSA)” (J Med Chem, 2017)
≈ marks a conversion by molar mass, not a printed value. Calls of active or inactive are those of the source. The rule behind the calls is not given here.

Assays:
Staphylococcus aureus [1] = experiment: Antibacterial activity against methicillin-resistant Staphylococcus aureus DB6506 after 24 hrs by broth microdilution method; type: functional; details: DB6506, 24 h
How it was run: (§1)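 Broth microdilution per CLSI in cation-adjusted Mueller−Hinton broth, in tubes. Compounds dissolved in H2O or DMF, then diluted in PBS to 1000 μg/mL stocks. Serial 2-fold dilutions were made, with final DMF 2.5%. Organisms were grown on TSA at 35 °C for 20 h and adjusted to ~5× 10^5 CFU/mL. Tubes were incubated at 35 °C for 24 h. MIC was the lowest concentration with no visible growth versus control. Biological replicates.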

Staphylococcus aureus [2] = experiment: Antibacterial activity against methicillin-resistant Staphylococcus aureus DB57964 after 24 hrs by broth microdilution method; type: functional; details: DB57964, 24 h; how it was run: as §1
Staphylococcus aureus [3] = experiment: Antibacterial activity against methicillin-resistant Staphylococcus aureus ATCC 43300 after 24 hrs by broth microdilution method; type: functional; details: ATCC 43300, 24 h; how it was run: as §1
Staphylococcus aureus [4] = experiment: Antibacterial activity against methicillin-resistant Staphylococcus aureus BAA-38 after 24 hrs by broth microdilution method; type: functional; details: BAA-38, 24 h; how it was run: as §1
Staphylococcus aureus [5] = experiment: Bactericidal activity against methicillin-resistant Staphylococcus aureus DM9808R assessed as log reduction in bacterial count at 2 times MIC up to 2 hrs by time kill assay; type: functional
How it was run: (§2)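 Time-kill. Starting inoculum 10^5−10^6 CFU/mL, exposed to 0.5×, 1×, 2× and 4× MIC at 35 °C. Colonies were counted after 24 h at 35 °C and CFU/mL calculated. Biological replicates.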

Staphylococcus aureus [6] = experiment: Antibacterial activity against Staphylococcus aureus ATCC 29213 after 17 passages; type: functional
Lipid bilayer [7] = experiment: Membrane permeabilization activity in DOPE/DOPG large unilamellar liposomes assessed as leakage of calcein at 1:4 compound to lipid ratio by fluorescence assay
How it was run: (§3)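 Calcein-loaded 100 nm LUVs of DOPE/DOPG (3:1, w/w), made by film hydration in 80 mM calcein, 100 mM NaCl, 50 mM HEPES, 0.3 mM EDTA, pH 7.4. Liposomes 50 μM, 0.5% DMF, room temperature. Read at ex 490/em 520 nm every 2 min for 30 cycles. % leakage normalized to 0.1% Triton X-100 (100%) and 0.5% DMF (0%). Biological replicates.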

Lipid bilayer [8] = experiment: Membrane permeabilization activity in DOPE/DOPG large unilamellar liposomes assessed as leakage of calcein at 1:8 compound to lipid ratio by fluorescence assay; how it was run: as §3
[9] = Cytotoxicity in human Corneal fibroblasts assessed as LDH release at 100 uM after 24 hrs; type: cell-based; details: corneal fibroblast
How it was run: (§4)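 Human corneal fibroblasts are exposed to test samples for 24 h, and cytotoxicity is read as LDH leakage into the medium. Biological replicates.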

Staphylococcus aureus [10] = experiment: Antibacterial activity against Staphylococcus aureus ATCC 29213 infected in C57BL6 mouse keratitis model assessed as log reduction in bacterial burden at 0.5 % administered 4 times daily at 2 hrs interval for 1 day; type: functional
How it was run: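 C57BL6 mice, 6–8 weeks, 20–30 g, four per group, anesthetized with ketamine/xylazine. Right cornea scratched (three 1 mm cuts), 10 μL of 6×10^8 CFU/mL S. aureus ATCC 29213 in PBS applied topically. From day 1, 0.5% drug in PBS (12 mM, pH 7.2) given 4 times at 2 h intervals. Corneas homogenized in 0.9% NaCl/0.25% BSA, diluted, plated in duplicate on TSA, 48 h at 35 °C.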

Staphylococcus aureus [11] = experiment: Bactericidal activity against methicillin-resistant Staphylococcus aureus DM9808R assessed as log reduction in bacterial count up to 4 hrs by time kill assay; type: functional; how it was run: as §2
[12] = Cytotoxicity against human Corneal fibroblasts assessed cell viability at 30 uM after 24 hrs by Cell Titer-Glo luminescent assay; type: cell-based, Corneal fibroblast; details: read-out: Activity
How it was run: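 ATP luminescence viability in human corneal fibroblasts, ~10000 cells per well, duplicate wells. After 24 h exposure the plate is equilibrated 0.5 h at 22 °C before Cell Titer-Glo addition and luminescence read. 1% Triton X-100 serves as positive control, medium-treated cells as negative control. Biological replicates.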

[13] = Cytotoxicity in human Corneal fibroblasts assessed as LDH release at 50 uM after 24 hrs; type: cell-based; details: corneal fibroblast; how it was run: as §4

COC(=O)[C@H](CCCNC(=N)N)NC(=O)COc1cc(O)c2c(=O)c(OCC(=O)N[C@@H](CCCNC(=N)N)C(=O)OC)c(-c3ccc(OC)cc3)oc2c1CC=C(C)C
MIC (Staphylococcus aureus [1]): 3.13 µg/mL (≈ 3.79 µM) | MIC (Staphylococcus aureus [2]): 3.13 µg/mL (≈ 3.79 µM) | MIC (Staphylococcus aureus [3]): 1.56 µg/mL (≈ 1.89 µM) | MIC (Staphylococcus aureus [4]): 3.13 µg/mL (≈ 3.79 µM) | Activity (Staphylococcus aureus [5]): 3 deltalog10CFU/ml | Activity (Staphylococcus aureus [6]): Active | Activity (Lipid bilayer [7]): 46% | Activity (Lipid bilayer [8]): 53.5% | Activity [9]: 23.9% | Activity (Staphylococcus aureus [10]): Active | Activity (Staphylococcus aureus [11]): Active | viability at 24 h, 30 µM [12]: 98.2% | Activity [13]: 0.05%
